Hits are enriched below; roughly 1.6% of the tested compounds scored in any of these assays.
TPT1 inh: C. albicans TPT1 enzyme inhibition; AID 1962; 300,000 tested, 0.81% active; inhibition, % at 5 µM; recombinant caTPT1, FP RNA substrate dephosphorylation;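 active means inhibition above the mean of all tested compounds plus 3 SD, set per screening campaign, cut at about 24% in these data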;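 further: plate controls were DMSO alone for no effect and ferristatin control at 100 nM for full effect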
Rpn11 inh: inhibitors of human proteasome Rpn11. O00487. human 26S proteasome, Ub4-pepOG fluorescence polarization; 20S core pre-blocked with epoxomicin. inhibition, % at 20 µM. 360,000 tested, 0.59% active. AID 588493;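 active means inhibition at 20 µM, scaled to each plate's controls, above about 33%, limit read from the data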
SENP1 FRET inh: inhibitors of human SENP1 SUMO protease catalytic domain; Q9P0U3; recombinant SENP1 catalytic domain, CyPet-SUMO1-YPet FRET cleavage; inhibition, % at 10 µM; 360,000 tested, 0.21% active; AID 624204;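 active means inhibition at least 30% at 10 µM, raw YFP signal under a set limit, fluorescence ratio 0.5 to 1.5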;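 further: 0% = enzyme with DMSO and 100% = no enzyme wells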
Target sequence (Q9P0U3 419-644 limits assumed): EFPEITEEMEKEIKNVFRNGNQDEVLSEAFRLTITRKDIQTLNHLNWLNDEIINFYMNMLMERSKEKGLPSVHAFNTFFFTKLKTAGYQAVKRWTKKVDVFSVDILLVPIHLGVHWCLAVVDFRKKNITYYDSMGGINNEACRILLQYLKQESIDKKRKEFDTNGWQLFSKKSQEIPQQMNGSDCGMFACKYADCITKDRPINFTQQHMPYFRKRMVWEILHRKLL
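Controls: no-enzyme wells low, DMSO-plus-enzyme wells high control. Test system: human recombinant His6-tagged SENP1 catalytic domain enzyme. Reagent: SFCypet-SUMO1-SFYpet FRET protein substrate, 25 nM final. Doses: one dose per compound, 10 µM, 0.5% DMSO. Detection: FRET, CFP and YFP emission. Timing: 50 min reaction at room temperature.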
HNF4A DNA FP: change in binding of human HNF4 alpha to DNA | AID 1224865 | activity change, % at 10 µM | HNF4a-FITC DNA binding, fluorescence polarization, 1 h | 360,000 tested, 0.3% active | P41235; in the data active means activity change above about 30%, passing the limit was not always enough
CSN inh: blocks human CSN-mediated cullin deneddylation; Q92905; Purified CSN, SCF-Nedd8-OG deneddylation, fluorescence polarization; inhibition, % at 12.5 µM; 360,000 tested, 0.38% active; AID 651999;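 active means pattern-corrected inhibition above about 35%, with an unprinted fluorescence ratio check between 0.5 and 1.5, limit read from the data, passing the limit was not always enough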;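 further: 0% = enzyme with substrate and 100% = substrate without enzyme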
Target sequence (Q92905 whole entry, looked up, one chain of several): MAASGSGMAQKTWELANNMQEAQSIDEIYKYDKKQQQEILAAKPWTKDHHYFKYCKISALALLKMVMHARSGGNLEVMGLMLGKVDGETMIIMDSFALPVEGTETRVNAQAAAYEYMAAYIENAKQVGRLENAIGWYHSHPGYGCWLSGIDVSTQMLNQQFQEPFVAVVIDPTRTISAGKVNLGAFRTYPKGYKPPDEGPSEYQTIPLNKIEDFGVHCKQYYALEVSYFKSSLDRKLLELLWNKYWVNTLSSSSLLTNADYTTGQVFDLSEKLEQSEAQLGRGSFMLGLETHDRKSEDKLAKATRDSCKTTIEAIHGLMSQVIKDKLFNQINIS
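Test system: purified human Csn5 enzyme expressed in HEK293T cells. Amount: 0.24 nM enzyme. Reagent: SCFSkp2-Nedd8OG substrate at 10 nM final. Schedule: 90 min incubation of compound, enzyme and substrate at room temperature. Detection: fluorescence polarization. Read-out: % inhibition of substrate cleavage by Csn5.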
Rpn11 inh conf: confirmation of human proteasome Rpn11 inhibitors; shares compounds with Rpn11 inh; purified human 26S proteasome, Ub4-pepOG fluorescence polarization; proteasome pretreated with epoxomicin; inhibition, % at 20 µM; 1,900 tested, 29% active
MMP-2 counter: MMP-2 (human) inhibition counter-screen. shares compounds with Rpn11 inh. recombinant MMP-2, FRET peptide cleavage fluorescence. inhibition, % at 20 µM. 1,900 tested, 4% active;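 further: human MMP-2 activated beforehand with APMA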
Thrombin FP: thrombin (bovine) inhibition counter-screen; shares compounds with Rpn11 inh; bovine thrombin cleavage of Ub4-pepOG, fluorescence polarization; inhibition, % at 20 µM; 1,900 tested, 13% active; AID 602333;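 active means mean inhibition at least 40% at 20 µM, or signal 3 deviations below plate average, so some actives read negative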;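 further: plate controls were thrombin with DMSO for no effect and buffer wells lacking thrombin for full effect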
* = called active by the depositor; x = no result given. Unless noted, no stated cut-off is given here; in the data, active means inhibition above about 40%; inactive means the rest.

SMILES	TPT1 inh	Rpn11 inh	SENP1 FRET inh	HNF4A DNA FP	CSN inh	Rpn11 inh conf	MMP-2 counter	Thrombin FP
COc1ccc(F)c(CN2CCC(n3nccc3NC(=O)CCCc3ccccc3)CC2)c1	-2	35*	1	7	2	-7	-14	-12
Cc1ccc(F)cc1C(=O)N1CCCCC1c1cc(C(=O)Nc2cccc(C#N)c2)no1 (centres undefined)	x	-2	-1	1	1	x	x	x
O=C(Nc1ccc2c(c1)CCC2)c1ccc(Br)o1	-7	97*	0	-5	4	-19	11	-1
O=S(=O)(c1cccc(F)c1)N1CCN(C(=S)NCC2CCCO2)CC1 (centres undefined)	0	5	4	-1	3	x	x	x
O=C1c2ccccc2/C(=C\c2ccc(Br)s2)N1c1ccccc1	x	41*	-26	20	8	-3	1	2
Cc1cc(C)n(-c2nc3ccccc3nc2Nc2ccc3c(c2)OCO3)n1	5	-39	-33	2	-2	x	x	x
Cc1nn(-c2ccccc2)c(Cl)c1/C=C1\SC(=S)NC1=O	14	48*	8	31	18	-7	14	-7
Cc1cc(NC(=O)CCC(=O)N(c2ccccc2)C(C(=O)NCC2CCCO2)c2cccnc2)no1 (centres undefined)	-8	54*	-1	4	-3	-8	-40	26
C#CCOCCOCCOCCNc1nc(N2CCN(C(=O)[C@H](Cc3cc4ccccc4[nH]3)n3cc([C@@H](N)CC(C)C)nn3)CC2)nc(N2CCN(C(=O)[C@H](Cc3cc4ccccc4[nH]3)n3cc([C@@H](N)CC(C)C)nn3)CC2)n1	0	68*	-9	25	50*	33	1	-5
COc1cc(OC)cc(C(=O)NNC(=O)CCc2nc3ccccc3c(=O)[nH]2)c1	x	0	-2	4	-1	x	x	x
CC(C)(C)c1ccc(/C=N/N2C(=O)CSC2=S)cc1	7	48*	4	3	6	18	38	14
COc1ccc(N2CCN(C(=O)C(=O)c3cc(OC)c4ccccc4c3)CC2)cc1	x	x	6	-1	0	x	x	x
COc1ccccc1/C=N/NC(=O)c1ccc(NC(=O)c2cccc([N+](=O)[O-])c2)cc1	2	x	x	x	x	x	x	x
CCOC(=O)c1noc(C)c1C(=O)Nc1cccc(F)c1	0	83*	4	-1	-5	-1	-41	1
O=C(NCCN1CCCCC1)Nc1ccc(Br)cc1	2	7	4	1	3	x	x	x
C[C@@H]1CN([C@H](C)CO)C(=O)CCCn2nncc2CO[C@H]1CN(C)Cc1ccccc1C(F)(F)F	x	1	2	-2	-1	x	x	x
N#C/C(=C\c1ccc(OC(=O)c2ccc(Br)s2)cc1)c1nc2ccccc2[nH]1	2	58*	-31	-2	-1	-8	-13	-22
Cc1ccccc1C(=O)Nc1cccc(C(=O)N/N=C/c2cc(Cl)cc([N+](=O)[O-])c2O)c1	0	13	8	2	2	x	x	x
O=C1CCC(c2ccc3c(c2)CCC3)=NN1	0	-3	0	0	-1	x	x	x
COc1ccc(-n2ccc(=O)c(C(=O)Nc3ccc(S(=O)(=O)Nc4nccs4)cc3)n2)cc1	0	48*	2	3	-1	2	68*	19
Clc1cccc2sc(N3CCOCC3)nc12	-1	33*	0	-2	0	-7	-47	-12
Cc1cc(Br)ccc1OCCN1CCCC1	-3	4	0	0	8	x	x	x
O=C(Nc1ccc(S(=O)(=O)Nc2nccs2)cc1)c1nn(-c2ccccc2)ccc1=O	9	19	5	-21	10	x	x	x
CN1CCc2c(sc(/N=C/c3c[nH]c4ccccc34)c2C(N)=O)C1	2	114*	-37	32	115*	3	-25	4
O=C(CCOc1ccccc1)NCC(c1ccco1)N1CCCCC1 (centres undefined)	2	83*	-1	51*	-5	-9	-55	-4
SMILES	TPT1 inh	Rpn11 inh	SENP1 FRET inh	HNF4A DNA FP	CSN inh	Rpn11 inh conf	MMP-2 counter	Thrombin FP
CC(/C=C/c1ccc(N(C)C)cc1)=N/N=C1/NC(=O)CC(C(=O)Nc2ccc(Cl)cc2)S1 (centres undefined)	19	65*	-29	29	7	89*	23	87*
Cc1nc(SCc2nc3ccccc3[nH]2)c2oc3cc(Br)ccc3c2n1	x	83*	-15	15	23	45*	5	43*
COc1cc2ccc(C(C)=NNC(N)=S)cc2cc1OC	x	83*	3	-1	-2	-10	3	-13
O=c1[nH]c2cc3c(cc2cc1CN(Cc1ccccc1)Cc1nnnn1Cc1ccco1)OCCO3	x	x	8	34	23	x	x	x
CCOC(=O)[C@]12CCCC=C1N(Cc1cccc3ccccc13)C(=O)[C@H](CC(=O)N1CCCCC1)C2	x	x	4	-1	-2	x	x	x
COc1ccc(C(=S)N2CCOCC2)cc1OC(=O)c1ccc([N+](=O)[O-])cc1[N+](=O)[O-]	-1	-5	0	3	3	x	x	x
O=C(CN1CCN(C(=O)c2cccs2)CC1)NC1CCCCC1	2	42*	3	0	-1	-9	-34	-24
Cc1[nH]c2ccccc2c1C(=O)C(=O)N(C)C1CCCCC1	-1	-11	2	5	-2	x	x	x
CN(C)CCNC(=O)c1c(NC(=O)c2ccccc2)sc2c1CCCC2	0	-4	-4	4	0	x	x	x
Cc1nc2ccc(NC(=O)[C@@H](NC(=O)c3c(F)cccc3F)C(C)C)cc2s1	x	50*	-46	32	9	58*	-43	70*
CNC(=O)c1cc2cc(OC)ccc2oc1=O	1	-1	-60	1	2	x	x	x
CC(C)C(c1nnnn1Cc1ccco1)N1CCC(C(N)=O)CC1 (centres undefined)	-2	142*	-24	-31	8	15	-33	8
CN(C)CCNc1nc2sc3c(c2c(=O)n1Cc1ccccc1)CCCCC3	x	-19	0	2	5	x	x	x
O=C(NCc1cccs1)C1C(=O)Nc2ccccc2C(=O)N1C1CCCC1 (centres undefined)	x	x	3	2	-1	x	x	x
O=C(Nc1ccc(Cl)cc1)/C(=C/c1cccc(O)c1)c1nc2ccccc2s1	7	46*	-115	11	-2	17	-8	9
O=C(NCc1ccc(F)cc1)c1cccc2c1C(=O)c1ccc(N3CCOCC3)cc1S2(=O)=O	x	45*	-27	23	11	54*	-11	30

High-throughput results (PubChem BioAssay)
